Values after ≈ are worked out from the molar mass of the structure shown. Values joined by “and” are separate entries in the source; they are usually repeats but may differ in a detail not shown here. Equal entries are not always repeated. Where two headings read alike, the source gives them in different places.
Tests used:
[1] = test system: Escherichia coli (ATCC: 25922); assay: Antibacterial agar disc diffusion; type: cell-based; conditions: for zone of inhibition at 100 µg/mL: Escherichia coli, read-out: Inhibition zones (mm); for Activity index (%): relative to ampicillin; for Inhibition zones (mm): 5-mm discs, 100 μg/mL
Procedure, shortened: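 E. coli ATCC 25922 grown on Mueller–Hinton agar, 18–24 h at 35 °C. Inoculum adjusted to McFarland 0.5 (1.5x 10^8 CFU/mL) and swabbed as a lawn on Mueller–Hinton plates. Test compounds were stocked at 20 mg in 1 mL DMSO, and 5-mm paper discs were loaded with 100 μg/mL. Inhibition zone diameter was measured against ampicillin as standard, with DMSO as negative control. Assayed twice.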

[2] = test system: MCF-7: a human breast cancer cell line; assay: Cytotoxicity MTT assay, MCF-7; type: cell-based; conditions: for IC50: read-out: IC50 MCF-7; for IC50 MCF-7: means ± SD, n = 3
Procedure, shortened: (§1)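 Cells were kept in DMEM with 0.2 % sodium bicarbonate and 10 % FBS at 37 °C, 5 % CO2, humidified. Only batches above 98 % trypan-blue viability were used. 10,000 cells/well adhered 24 h before treatment. MTT (5 mg/ml PBS stock, 10 μl per 100 μl) was added for 4 h, formazan dissolved in DMSO and read at 550 nm. Background-corrected survival = ODt/ODc ×100 versus untreated controls; IC50 taken from dose–response curves; cisplatin reference.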

[3] = test system: HELA: cancerous cervical tumor cells; assay: Cytotoxicity MTT assay, HELA; type: cell-based, human; conditions: for IC50: read-out: IC50 HELA; for IC50 HELA: means ± SD, n = 3; for cytotoxic activity class, HELA: class by IC50 (µg/mL)
Procedure, shortened: as §1

[4] = test system: HEK293: human embryonic kidney cells; assay: Cytotoxicity MTT assay, HEK293 normal cells; type: cell-based; conditions: for IC50 HEK293: MTT, normal cell line, means ± SD, n = 3
Procedure, shortened: as §1

[5] = test system: Escherichia coli (ATCC: 25922); assay: Antibacterial minimal inhibitory concentration; type: cell-based; conditions: 24 h; for Minimum Inhibition concentration (MIC): E. coli
Procedure, shortened: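 Test compounds were stocked at 20 mg/mL in DMSO. Ampicillin was run as standard drug and DMSO as negative control. MIC reported in μM.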

[6] = Formation stability constant of the complexes; type: physicochemical; conditions: metal:ligand 1:2
[7] = target: Human serum albumin (HSA) (Homo sapiens, UniProt P02768); assay: HSA binding, fluorescence quenching titration; conditions: slope of Fo/F vs [metal complex]
Sequence of Human serum albumin (HSA) (P02768 25-609): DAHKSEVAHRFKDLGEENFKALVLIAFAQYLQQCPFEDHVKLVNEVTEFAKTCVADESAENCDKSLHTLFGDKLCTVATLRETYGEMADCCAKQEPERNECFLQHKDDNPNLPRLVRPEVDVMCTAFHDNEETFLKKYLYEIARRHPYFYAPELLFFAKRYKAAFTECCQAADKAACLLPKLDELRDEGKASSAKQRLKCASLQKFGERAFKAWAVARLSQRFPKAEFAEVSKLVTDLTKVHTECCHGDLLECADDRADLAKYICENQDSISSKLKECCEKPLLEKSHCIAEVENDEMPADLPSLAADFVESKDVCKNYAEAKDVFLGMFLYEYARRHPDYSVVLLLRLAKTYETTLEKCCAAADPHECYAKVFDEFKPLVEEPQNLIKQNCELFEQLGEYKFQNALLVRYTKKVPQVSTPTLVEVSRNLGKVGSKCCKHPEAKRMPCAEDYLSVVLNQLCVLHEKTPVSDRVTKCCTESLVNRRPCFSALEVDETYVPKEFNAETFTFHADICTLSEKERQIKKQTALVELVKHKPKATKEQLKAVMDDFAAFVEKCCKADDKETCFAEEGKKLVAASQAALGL
Procedure, shortened: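 HSA concentration fixed spectrophotometrically at 278 nm using ε 35,219 M−1cm−1 (1 cm quartz). Increasing amounts of metal complex were titrated into constant HSA. Tryptophan fluorescence was excited at 280 nm and emission recorded over 300–400 nm. KSV was taken as the slope of the Stern–Volmer plot Fo/F versus [complex].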

Escherichia coli = conditions: cited from earlier work

CC(=O)Oc1ccccc1C(=O)Nc1ncc([N+](=O)[O-])s1 [Free NTZ, 2-(acetyloxy)-N-(5-nitro-2-thiazolyl) benzamide, reference compound]
zone of inhibition at 100 µg/mL [1]: 8 mm
Activity index (%) [1]: 24%
IC50 ([2]; Homo sapiens, MCF7a): 62 µg/mL and 202 µM
IC50 ([3]; Homo sapiens, HeLa): 78 µg/mL and 254 µM
IC50 ([4]; Homo sapiens, HEK293, read-out: IC50 HEK293): 1050 ± 10 µg/mL (≈ 3.42 mM)
MIC ([5]; Escherichia coli, read-out: Minimum Inhibition concentration (MIC)): 105 µM (≈ 32.3 µg/mL)

CC1(C)S[C@@H]2[C@H](NC(=O)[C@H](N)c3ccccc3)C(=O)N2[C@H]1C(=O)O [Ampicillin, reference compound]
zone of inhibition at 100 µg/mL [1]: 33 mm
Activity index (%) [1]: 100%

[Ru(NTZ)2Cl2]Cl [NTZ-Ru(III)]
Inhibition zones (mm) [1]: 20 mm
Activity index (%) [1]: 61%
IC50 MCF-7 ([2]; MTT): 10.5 ± 2 µg/mL
IC50 ([2]; MTT): 12.8 µM
IC50 HELA ([3]; MTT): 6.5 ± 3 µg/mL
cytotoxic activity class, HELA [3]: very strong (1–10 (very strong))
IC50 ([3]; MTT): 7.9 µM
formation stability constant for the complexes [6]: 34.37 × 10^5
IC50 HEK293 [4]: 265 ± 5 µg/mL
Minimum Inhibition concentration (MIC) [5]: 7.5 µM
fluorescence constant (Kvs; Stern-Volmer quenching constant KSV) with HSA [7]: 4e+06 M⁻¹

[Au(NTZ)2]Cl3 [NTZ-Au(III)]
Inhibition zones (mm) [1]: 12 mm
Activity index (%) [1]: 37%
IC50 MCF-7 ([2]; MTT): 25 ± 5 µg/mL
cytotoxic activity class, MCF-7 ([2]; class by IC50 (µg/mL)): Moderate
IC50 ([2]; MTT): 27.3 µM
IC50 HELA ([3]; MTT): 8.9 ± 4 µg/mL
cytotoxic activity class, HELA [3]: very strong (1–10 (very strong))
IC50 ([3]; MTT): 9.7 µM
formation stability constant for the complexes [6]: 17.92 × 10^5
IC50 HEK293 [4]: 675 ± 5 µg/mL
Minimum Inhibition concentration (MIC) [5]: 27.5 µM
fluorescence constant (Kvs; Stern-Volmer quenching constant KSV) with HSA [7]: 7e+06 M⁻¹

[Ag(NTZ)2]NO3 [NTZ-Ag(I)]
Inhibition zones (mm) [1]: 28 mm
Activity index (%) [1]: 85%
IC50 MCF-7 ([2]; MTT): 39 ± 4 µg/mL
IC50 ([2]; MTT): 50.8 µM
IC50 HELA ([3]; MTT): 45 ± 2 µg/mL
IC50 ([3]; MTT): 58.7 µM
formation stability constant for the complexes [6]: 4.22 × 10^5
IC50 HEK293 [4]: 660 ± 3 µg/mL
Minimum Inhibition concentration (MIC) [5]: 5.5 µM
fluorescence constant (Kvs; Stern-Volmer quenching constant KSV) with HSA [7]: 3e+06 M⁻¹

O=[N+]([O-])[O-].[Ag+] [AgNO3]
concentration showing complete inhibition of Escherichia coli (Escherichia coli): > 8.5 µM
reported growth-inhibiting concentration toward Escherichia coli (Escherichia coli; practical value for more than 24 h): 6.5 µM
